From ChEMBL document CHEMBL1833961, “Homology modeling in tandem with 3D-QSAR analyses: a computational approach to depict the agonist binding site of the human CB2 receptor” (Eur J Med Chem, 2011) come the findings set out here.

What all share (assay type): cell-based
Experiment [1] deals with T1, Cannabinoid receptor 2 (Homo sapiens, UniProt P34972). Description: Displacement of [3H]-WIN 55,212-2 from human CB2 receptor expressed in human HEK293 cells after 90 mins by radioligand assay. (In general: In a radioligand displacement assay an active substance lowers the binding of a labelled ligand.)
The target of experiment [2] is T1, Cannabinoid receptor 2. Put plainly: Displacement of [3H]-WIN 55,212-2 from human CB2 receptor expressed in human HEK293 cells at 10 uM after 90 mins by radioligand assay.
Experiment [3] concerns the target T2, Cannabinoid receptor 1 (Homo sapiens, UniProt P21554). Put plainly: Displacement of [3H]-CP-55,940 from human CB1 receptor expressed in human HEK293 cells at 10 uM after 90 mins by radioligand assay. An outline of the steps:
(§1)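 Percent displacement of [3H]-CP 55,940 (0.5 nM) from human recombinant CB1 in HEK-293 cell membranes (Bmax 2.5 pmol/mg protein), with a single inhibitor concentration of 1 or 10 µM. Incubation was 90 min at 30 °C, and nonspecific binding was defined with 10 uM WIN 55212-2.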

In experiment [4] the target is T2, Cannabinoid receptor 1. Put plainly: Displacement of [3H]-CP-55,940 from human CB1 receptor expressed in human HEK293 cells after 90 mins by radioligand assay. An outline of the steps:
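Membranes from HEK-293 cells transfected with human recombinant CB1 (Bmax 2.5 pmol/mg protein) were incubated with 0.14 nM [3H]-CP-55,940 (Kd 0.18 nM) and increasing compound concentrations for 90 min at 30 °C. Nonspecific binding was defined with 10 uM WIN 55212-2. Ki was calculated from IC50 by Cheng–Prusoff.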

The target in experiment [5] is T2, Cannabinoid receptor 1. Description: Displacement of [3H]-CP-55,940 from human CB1 receptor expressed in human HEK293 cells at 1 uM after 90 mins by radioligand assay. Put shortly: as §1
For experiment [6], the target named is T1, Cannabinoid receptor 2. Description: Displacement of [3H]-WIN 55,212-2 from human CB2 receptor expressed in human HEK293 cells at 1 uM after 90 mins by radioligand assay.

By IC50 is commonly meant the point on the concentration scale where inhibition reaches its midpoint. The low end stands for greater potency, the high end for weaker potency.

Molecules are shown by their SMILES. Some results are limits rather than exact numbers.

T2 sequence (P21554 whole entry): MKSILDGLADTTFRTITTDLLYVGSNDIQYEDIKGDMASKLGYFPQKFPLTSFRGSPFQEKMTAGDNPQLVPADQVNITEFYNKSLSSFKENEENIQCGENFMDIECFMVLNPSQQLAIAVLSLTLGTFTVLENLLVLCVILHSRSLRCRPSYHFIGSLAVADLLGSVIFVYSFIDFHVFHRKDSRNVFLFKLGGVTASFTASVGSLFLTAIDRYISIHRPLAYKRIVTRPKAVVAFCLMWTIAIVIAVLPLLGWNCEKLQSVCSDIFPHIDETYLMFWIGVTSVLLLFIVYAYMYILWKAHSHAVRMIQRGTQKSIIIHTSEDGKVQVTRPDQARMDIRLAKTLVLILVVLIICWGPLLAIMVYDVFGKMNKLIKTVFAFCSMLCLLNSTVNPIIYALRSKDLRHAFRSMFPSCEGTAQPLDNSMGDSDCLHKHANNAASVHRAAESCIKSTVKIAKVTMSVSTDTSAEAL
T1 sequence (P34972 whole entry): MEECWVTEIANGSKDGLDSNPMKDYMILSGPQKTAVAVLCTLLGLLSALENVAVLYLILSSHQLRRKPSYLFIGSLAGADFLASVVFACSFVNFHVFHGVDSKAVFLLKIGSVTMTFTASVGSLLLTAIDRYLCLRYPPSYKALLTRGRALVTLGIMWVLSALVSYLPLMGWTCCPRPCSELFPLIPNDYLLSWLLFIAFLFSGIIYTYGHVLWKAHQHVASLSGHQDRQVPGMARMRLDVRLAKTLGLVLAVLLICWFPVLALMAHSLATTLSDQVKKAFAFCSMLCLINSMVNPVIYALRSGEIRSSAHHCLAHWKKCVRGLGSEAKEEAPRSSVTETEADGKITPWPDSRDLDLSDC

In the case of `N#C/C(=C\c1cn(CCN2CCCCC2)c2ccccc12)S(=O)(=O)c1ccccc1`, the Ki on Cannabinoid receptor 2 [1] (read-out: Ki) is 7.5 nM. In addition, the Activity at Cannabinoid receptor 2 [2] stood at 101%; at Cannabinoid receptor 1 [3], 83%.
For `CCOC(=O)/C(=C/c1cn(CCN2CCOCC2)c2ccccc12)C(=O)c1ccccc1`, the values for the IC50 at Cannabinoid receptor 2 [1] and at Cannabinoid receptor 1 [4] were 6220 nM and more than 10000 nM, respectively. The Ki at Cannabinoid receptor 2 [1] (read-out: Ki) is 1580 nM; at Cannabinoid receptor 1 [4] it was more than 10000 nM. Also, the Activity on Cannabinoid receptor 2 [2] stood at 66%; on Cannabinoid receptor 1 [3] it was 43.2%.
`CC1(C)C(C(=O)c2cn(CC3CCOCC3)c3c(CC4CCOCC4)c4c(cc23)OCO4)C1(C)C`: on Cannabinoid receptor 2 [1] (read-out: pKi (converted)), the Ki is 1.02 nM.
In the case of `CCOC(=O)/C(=C/c1cn(CCN2CCCCC2)c2ccccc12)C(=O)c1ccccc1`, the half-inhibitory concentration (IC50) was 5480 nM on Cannabinoid receptor 2 [1] and more than 10000 nM on Cannabinoid receptor 1 [4]. Also, the Ki on Cannabinoid receptor 2 [1] (read-out: Ki) is 1390 nM; on Cannabinoid receptor 1 [4] it was more than 10000 nM. Further, the Activity on Cannabinoid receptor 2 [2] was 70.8%; on Cannabinoid receptor 1 [3], 25.1%.
As to `N#C/C(=C\c1cn(CCN2CCOCC2)c2ccccc12)S(=O)(=O)c1ccccc1`, the IC50 at Cannabinoid receptor 2 [1] was determined as 40.1 nM; on Cannabinoid receptor 1 [4], 155 nM. Moreover, the Ki on Cannabinoid receptor 2 [1] (read-out: Ki) worked out at 10.2 nM; on Cannabinoid receptor 1 [4], 62 nM. Further, the Activity worked out at 85% on Cannabinoid receptor 1 [5] and 95.9% on Cannabinoid receptor 2 [6].
